Molecules are shown by their SMILES. Activity calls are given as the source filed them. No cut-off for these calls is given here.

Test [1] has as its target T1, Histone-lysine N-methyltransferase EHMT1 (Homo sapiens, UniProt Q9H9B1).
T1 sequence (Q9H9B1 whole entry): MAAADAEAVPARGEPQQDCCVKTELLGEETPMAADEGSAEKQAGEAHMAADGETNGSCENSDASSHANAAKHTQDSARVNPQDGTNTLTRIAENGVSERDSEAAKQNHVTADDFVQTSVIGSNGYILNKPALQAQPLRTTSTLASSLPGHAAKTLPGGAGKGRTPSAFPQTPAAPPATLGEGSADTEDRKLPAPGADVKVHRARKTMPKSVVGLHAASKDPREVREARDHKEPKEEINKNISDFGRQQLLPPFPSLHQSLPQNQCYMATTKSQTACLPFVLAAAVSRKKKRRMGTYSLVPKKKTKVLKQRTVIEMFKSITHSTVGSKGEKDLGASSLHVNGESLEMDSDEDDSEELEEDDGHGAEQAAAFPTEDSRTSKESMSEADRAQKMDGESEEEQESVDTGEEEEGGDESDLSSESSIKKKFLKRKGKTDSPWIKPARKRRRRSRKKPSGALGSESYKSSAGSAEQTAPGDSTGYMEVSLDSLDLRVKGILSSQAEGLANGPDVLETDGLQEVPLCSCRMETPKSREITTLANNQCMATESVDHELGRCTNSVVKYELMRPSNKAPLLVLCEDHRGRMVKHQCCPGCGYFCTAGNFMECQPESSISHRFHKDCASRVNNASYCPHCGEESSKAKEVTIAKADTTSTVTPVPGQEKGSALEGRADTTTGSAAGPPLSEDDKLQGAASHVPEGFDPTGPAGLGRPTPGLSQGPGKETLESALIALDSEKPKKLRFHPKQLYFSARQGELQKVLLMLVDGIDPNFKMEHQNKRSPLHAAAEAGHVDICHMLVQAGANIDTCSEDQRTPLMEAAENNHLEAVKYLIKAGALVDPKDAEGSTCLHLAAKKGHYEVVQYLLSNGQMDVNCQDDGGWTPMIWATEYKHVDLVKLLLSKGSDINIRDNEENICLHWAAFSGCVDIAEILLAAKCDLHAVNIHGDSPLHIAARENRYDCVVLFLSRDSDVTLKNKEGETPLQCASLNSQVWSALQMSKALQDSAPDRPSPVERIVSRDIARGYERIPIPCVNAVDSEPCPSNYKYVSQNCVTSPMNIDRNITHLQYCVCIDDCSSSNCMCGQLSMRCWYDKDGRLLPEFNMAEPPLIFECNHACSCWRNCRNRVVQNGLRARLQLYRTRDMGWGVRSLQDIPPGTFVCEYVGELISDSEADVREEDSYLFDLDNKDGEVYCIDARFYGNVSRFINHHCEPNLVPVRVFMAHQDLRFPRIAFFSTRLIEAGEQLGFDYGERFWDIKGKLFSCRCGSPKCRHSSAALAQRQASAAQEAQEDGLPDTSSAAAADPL
Kind of test: Inhibition of EHMT1 (unknown origin).

The target of test [2] is T2, Histone-lysine N-methyltransferase EHMT2 (Homo sapiens) (UniProt Q96KQ7).
T2 sequence (whole entry): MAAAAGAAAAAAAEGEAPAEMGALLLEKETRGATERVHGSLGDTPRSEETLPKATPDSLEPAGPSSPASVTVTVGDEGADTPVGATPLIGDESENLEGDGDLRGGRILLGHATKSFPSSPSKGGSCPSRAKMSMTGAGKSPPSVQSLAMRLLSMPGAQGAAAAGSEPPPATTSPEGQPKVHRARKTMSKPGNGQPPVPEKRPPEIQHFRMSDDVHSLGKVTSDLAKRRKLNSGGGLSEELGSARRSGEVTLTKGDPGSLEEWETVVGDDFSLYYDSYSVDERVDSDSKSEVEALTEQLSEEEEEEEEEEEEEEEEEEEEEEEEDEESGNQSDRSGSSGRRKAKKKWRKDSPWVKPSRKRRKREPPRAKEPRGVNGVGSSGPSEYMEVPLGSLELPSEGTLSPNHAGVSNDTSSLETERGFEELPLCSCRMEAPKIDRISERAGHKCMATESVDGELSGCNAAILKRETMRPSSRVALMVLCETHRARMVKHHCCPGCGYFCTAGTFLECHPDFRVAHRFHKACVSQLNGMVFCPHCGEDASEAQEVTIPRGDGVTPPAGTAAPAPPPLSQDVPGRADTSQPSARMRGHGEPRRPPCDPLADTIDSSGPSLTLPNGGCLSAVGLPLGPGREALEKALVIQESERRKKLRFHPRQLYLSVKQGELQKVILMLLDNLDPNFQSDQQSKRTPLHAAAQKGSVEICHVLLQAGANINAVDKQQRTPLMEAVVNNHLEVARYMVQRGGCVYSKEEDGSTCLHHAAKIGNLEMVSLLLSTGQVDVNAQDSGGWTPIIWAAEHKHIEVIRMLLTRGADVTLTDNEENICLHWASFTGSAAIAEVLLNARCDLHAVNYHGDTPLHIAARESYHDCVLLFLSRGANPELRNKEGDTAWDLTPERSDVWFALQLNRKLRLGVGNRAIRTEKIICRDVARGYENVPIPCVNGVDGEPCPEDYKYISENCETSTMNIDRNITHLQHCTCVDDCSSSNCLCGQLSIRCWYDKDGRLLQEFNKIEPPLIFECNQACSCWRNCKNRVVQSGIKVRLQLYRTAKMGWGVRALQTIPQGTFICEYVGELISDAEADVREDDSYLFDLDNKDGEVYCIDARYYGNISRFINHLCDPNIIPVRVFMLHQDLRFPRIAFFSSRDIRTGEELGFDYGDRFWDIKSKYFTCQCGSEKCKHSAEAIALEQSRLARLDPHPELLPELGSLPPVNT
Briefly: Inhibition of EHMT2 (unknown origin) at 400 uM preincubated for 15 mins followed by SAM and biotinylated H3K9 peptide addition measured after 30 mins by TR-FRET assay relative to control. The method, boiled down: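 Single-point EHMT2 screen at 400 μM, 1% DMSO. Final 0.6 nM EHMT2, 0.5 µM biotinylated H3(1-21)K9 peptide, 3 µM SAM in 50 mM Tris-HCl pH 9.0, 50 mM NaCl, 1 mM DTT, 0.01% Tween-20. Detection 60 min with final 2 nM Eu-antibody, 50 nM ULight-streptavidin, 0.0001% poly-L-lysine. TR-FRET read at 665/620 nm.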

The target in test [3] is T3, Histone-lysine N-methyltransferase EHMT1 (Homo sapiens) (UniProt Q9H9B1).
T3 sequence (whole entry): T1 sequence (Q9H9B1 whole entry)
Briefly: (§1) Inhibition of EHMT1 (unknown origin) preincubated for 5 mins followed by SAM and biotinylated H3K9 peptide addition measured after 120 mins by HTRF assay. The method, boiled down: (§2)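 Final 0.4 nM enzyme, 150 nM biotinylated H3(1-21)K9 peptide, 6 μM SAM, pH 8.8 Tris buffer, 1% DMSO. Eu-antibody/SA-XL665 HTRF read at 665/620 nm. Mean±SEM of 3-4 independent experiments in triplicate.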

Test [4] addresses T1, Histone-lysine N-methyltransferase EHMT1. The test is described as §1. Conditions: read-out: IC50. The method, boiled down: as §2
The test system of another test is HL-60. Kind of test: Antiproliferative activity against human HL60 cells at 200 uM after 72 hrs by CCK8 assay relative to control. Conditions: HL-60, 72 h. The format is functional.
In another test the test system is MDA-MB-231. Briefly: Antiproliferative activity against human MDA-MB-231 cells at 200 uM after 72 hrs by sulforhodamine B assay relative to control. It counts as functional. Conditions: MDA-MB-231, 72 h. (The SRB assay estimates cell density from bound dye.)
Test [5] deals with T2, Histone-lysine N-methyltransferase EHMT2 (Homo sapiens). Kind of test: (§3) Inhibition of EHMT2 (unknown origin) preincubated for 15 mins followed by SAM and biotinylated H3K9 peptide addition measured after 30 mins by TR-FRET assay. (In TR-FRET formats the signal depends on donor and acceptor labels being close together.)
In test [6] the target is T3, Histone-lysine N-methyltransferase EHMT1 (Homo sapiens). Kind of test: Inhibition of EHMT1 (unknown origin) at 200 uM preincubated for 5 mins followed by SAM and biotinylated H3K9 peptide addition measured after 120 mins by HTRF assay relative to control. The essentials:
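Final EHMT1 0.4 nM, biotinylated unmethylated H3(1-21)K9 peptide 150 nM, SAM 6 μM in 50 mM Tris-HCl pH 8.8, 50 mM NaCl, 1 mM DTT, 0.01% Tween-20; samples at 200 μM, 1% DMSO final. Detection by Eu-antibody plus streptavidin-XL665, 60 min. HTRF read: excitation 320 or 340 nm, emission 665/620 nm.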

Test [7] deals with Protein arginine N-methyltransferase 1 (Homo sapiens) (UniProt Q99873). Briefly: Inhibition of PRMT1 (unknown origin) at 400 uM preincubated for 5 mins followed by SAM and H4 (1 to 25 residues) peptide addition measured after 1 hr by HTRF assay relative to control.
Protein arginine N-methyltransferase 1 (Homo sapiens), sequence (Q99873 whole entry, looked up, the tested form may be a part): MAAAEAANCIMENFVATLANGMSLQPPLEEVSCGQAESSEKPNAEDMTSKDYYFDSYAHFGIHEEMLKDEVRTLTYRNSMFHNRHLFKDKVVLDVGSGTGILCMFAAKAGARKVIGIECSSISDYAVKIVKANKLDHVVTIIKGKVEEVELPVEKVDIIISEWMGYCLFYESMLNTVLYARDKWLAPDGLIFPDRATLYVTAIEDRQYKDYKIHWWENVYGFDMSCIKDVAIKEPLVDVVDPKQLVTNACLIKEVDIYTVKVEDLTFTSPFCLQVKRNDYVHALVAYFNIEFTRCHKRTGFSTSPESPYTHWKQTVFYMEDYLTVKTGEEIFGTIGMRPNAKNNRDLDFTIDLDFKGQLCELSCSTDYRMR
For test [8], the target named is T4, Histone-lysine N-methyltransferase EHMT2 (Homo sapiens, UniProt Q96KQ7).
T4 sequence (Q96KQ7 whole entry): T2 sequence (whole entry)
The description is as §3.

The term IC50 denotes the point on the concentration scale where inhibition reaches its midpoint. The term inhibition denotes the percentage by which the read-out fell short of the control. Consider `Nc1ncnc2c1ncn2[C@@H]1O[C@H](C[C@@H](N)CC[C@H](N)C(=O)O)[C@@H](O)[C@H]1O` [SINEFUNGIN], for which the IC50 is 0.1 to 20 µM in test [1] and 28.4 µM in test [4]. Besides, the inhibition is 79.5% in [2], “Dose-dependent effect” in test [3], “Dose-dependent effect” in test [5] and 100% in [6]. The inhibition at 200 µM turned out to be 41% with HL-60 and 42.8% with MDA-MB-231.
For the molecule `Nc1ncnc2c1ncn2[C@@H]1O[C@H](C[C@@H](N)CC2CC2)[C@@H](O)[C@H]1O`, the inhibition is 77.6% in test [2], “Dose-dependent effect” in test [3], “Dose-dependent effect” in [5] and 88.9% in test [6]. Moreover, in [7], the inhibition entry is “inactive”. Also, the figures for the half-inhibitory concentration (IC50) in test [4] and in test [8] were 21.8 µM and 39.6 µM, respectively. Moreover, the inhibition at 200 µM with HL-60 was 37.9 to 38.4%; in the test with MDA-MB-231, 41.4%.

(Values after ChEMBL document CHEMBL4043120 (Bioorg Med Chem, 2017).)
